Test results from the EternaBench riboswitch data.

Test system: MS2 coat protein
Experiment: apparent Kd, MS2 coat protein; higher = weaker binding; RNA-MaP array; FMN 200 µM where present
Procedure, shortened: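 Green signal from SNAP-549-labelled MS2 coat protein was normalised to red-channel RNA signal and to the median Fmax of control clusters. The protein was titrated from 0.7 or 1.5 nM, doubling to 3 µM, without and then with constant ligand, over designs transcribed by stalled E. coli RNA polymerase on Illumina sequencing-chip clusters, in 100 mM Tris-HCl pH 7.5, 80 mM KCl, 4 mM MgCl2, BSA, DTT, yeast tRNA and Tween-20. The apparent Kd is the median of filtered per-cluster binding-curve fits.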

[1] = designed as: ON switch for flavin mononucleotide, no ligand
[2] = ligand present: flavin mononucleotide, designed as: ON switch for flavin mononucleotide
[3] = designed as: OFF switch for flavin mononucleotide, no ligand
[4] = ligand present: flavin mononucleotide, designed as: OFF switch for flavin mononucleotide

Sequence	apparent Kd [1]	apparent Kd [2]	apparent Kd [3]	apparent Kd [4]
AGAUAACACCAGAAGGACAUGAGGAUCACCCAUGUAGGAUAUGGGCAUCACUCGAGAAAGAAAAGACCAUAUGGACACAUGGUC	160 nM	13.2 nM		
GCCUUAUCCGUCAGGAUAUACAUUUUUUAGUUGUUGUAGAAGGGACAUGAGGAUCACCCAUGUACAUUACAUUG			21.1 nM	21.8 nM
UAUAUAUAGGCAGGAUAUACAUGAAUAUAUAUAAUAUAGUAUGAUGUAACAUGAGGAUCACCCAUGUAGAAGGGCCAAUAUAUA			36.2 nM	83.9 nM
CGCCAGUGAGGAUAUCCAUCUGGAUCAGACUAGAUCCUGAUGGAGAAGGCACAUGAGGAUCACCCAUGUCGGCG			18.5 nM	19.5 nM
GGAUAGGACAGAGGAUAUACGUGCUAAAGAUACUAGCAAAAUUUCCUCACAUGAGGAUCACCCAUGUAGAAGGCUGUCCUAUCG			17.8 nM	466 nM
CUGGUUGUCGUAGGAUAUGUAGGAUAUUCCUACAUGAGGAUCACCCAUGUUCGCAUGGAAGAAAGACAGAAGGACGAUGACCAG	816 nM	50.2 nM		
ACGACUAGAGGAUAUACAUGAGGAUCACCCAUGUAACUGUCAGGUGACUGACGGAGAUGUAGAAGGCUAGUCGA			15.7 nM	42.8 nM
AACAGGUUCACAUGAGGAUCACCCAUGUUAGCCUAACGUAGGAGAAGGACGGUAGCUGGGCUGACGUAGGAUAUCCUACUGUGA	9.22 nM	4.8 nM		
GUACUGACAGGAUAUACAUGAGGAUCACCCAUGUCCUUAUGCUGACAAAAGUCAGCGAGUAGAAGGGUCUGUAC			101 nM	603 nM
AGUGGCCGAGGAUAUACGGACGUGUCGCCGGGUGUCGUGGGACAUGAGGAUCACCCAUGUAGAAGGUGGUUGUU			170 nM	219 nM
AGGAAACAUGAGGAUCACCCAUGUAAAAGGUGGUUAGGAUAUGCGAAAAGAAAAAGAAAAGCAGAAGGGACAAGAA	487 nM	485 nM		
AAUGAGCAGUAGAAGGCAUGUCUACGGACAUGAGGAUCACCCAUGUAGUGAAUCCGAAAGGAGCAUGAGGAUAUACUGCUCUAA	143 nM	27.3 nM		
AUCGGUCCGUAGAAGGGUGACAUGAGGAUCACCCAUGUGCCGUGGGCAUUUAUGCCUCCACGGCCACAGGAUAUACGGAGUUGA	54 nM	36.8 nM		
CCGCCAUAAGUCAGGAUAUUCUUUAAGUUGUUGGAGAAGAAGGGACAUGAGGAUCACCCAUGUAAUAGGCCUCA			842 nM	598 nM
CAUUUACAUGAGGAUCACCCAUGUUCUGGCGGGUCAGGAUAUAGAUCGGAUGCGUUCUGUCUAGAAGGGACAUGUU	72 nM	35.6 nM		
AAAAACUGAGGAUAUACGAAAAAAAAAAAAAAAAAAAAAAAACAUGAGGAUCACCCAUGUAGAAGGCAGAAAAA			50.4 nM	38 nM
GAGUGACAUGAGGAUCACCCAUGUGAGGAUAUCGGACGGACCUAGUUAGCUUCCGCCGCGAGAAGGCACAUCGG			121 nM	45.8 nM
AGUCGGAGCAGAGGAUAUUACAUGAGGAUCACCCAUGUAAUAAGAUCAAGCUGGAAACAGCAAUGUAAGAAGGCUGCUCCGACA			16.3 nM	45.6 nM
UCGUGGUCAGGAUAUACAUGAGGAUCACCCAUGUAAAAGAGCAUUAAGGAGAGACUACGUAGAAGGGACAAAUU			51.6 nM	47.2 nM
AAAUUUUGUCAAGGAUAUGUAUAAAAGAGAAGAAAACAUGAGGAUCACCCAUGUAUAUGGUGGGAACAGAAGGUGAAUAAGUAA			164 nM	154 nM
UAUAUACAUGAGGAUCACCCAUGUGAGGAUAUGCUUUAUUAUUAUUAUUAUUAUUAUUGCAGAAGGUACAUUAU			28.9 nM	28.8 nM
AGUCGGCGAGGAUAUACAUGAGGAUCACCCAUGUGAUAGAGUGCACGCGUACGUGUAUGUAGAAGGCGCUGACA			82 nM	748 nM
GAAAAGGUAGGAUAUACGAAAAAAAAGGGUAGAAAAAAAGCACAUGAGGAUCACCCAUGUAGAAGGACCAAAAG			36.7 nM	132 nM
